Test results published in article PMC3390648 (The Journal of Biological Chemistry, 2012).

B1: Pol1 1–1452: Pol1 allele with the sequence encoding the last 16 amino acids removed (protein)
chain: MSSKSEKLEKLRKLQAARNGTSIDDYEGDESDGDRIYDEIDEKEYRARKRQELLHDDFVVDDDGVGYVDRGVEEDWREVDNSSSDEDTGNLASKDSKRKKNIKREKDHQITDMLRTQHSKSTLLAHAKKSQKKSIPIDNFDDILGEFESGEVEKPNILLPSKLRENLNSSPTSEFKSSIKRVNGNDESSHDAGISKKVKIDPDSSTDKYLEIESSPLKLQSRKLRYANDVQDLLDDVENSPVVATKRQNVLQDTLLANPPSAQSLADEEDDEDSDEDIILKRRTMRSVTTTRRVNIDSRSNPSTSPFVTAPGTPIGIKGLTPSKSLQSNTDVATLAVNVKKEDVVDPETDTFQMFWLDYCEVNNTLILFGKVKLKDDNCVSAMVQINGLCRELFFLPREGKTPTDIHEEIIPLLMDKYGLDNIRAKPQKMKYSFELPDIPSESDYLKVLLPYQTPKSSRDTIPSDLSSDTFYHVFGGNSNIFESFVIQNRIMGPCWLDIKGADFNSIRNASHCAVEVSVDKPQNITPTTTKTMPNLRCLSLSIQTLMNPKENKQEIVSITLSAYRNISLDSPIPENIKPDDLCTLVRPPQSTSFPLGLAALAKQKLPGRVRLFNNEKAMLSCFCAMLKVEDPDVIIGHRLQNVYLDVLAHRMHDLNIPTFSSIGRRLRRTWPEKFGRGNSNMNHFFISDICSGRLICDIANEMGQSLTPKCQSWDLSEMYQVTCEKEHKPLDIDYQNPQYQNDVNSMTMALQENITNCMISAEVSYRIQLLTLTKQLTNLAGNAWAQTLGGTRAGRNEYILLHEFSRNGFIVPDKEGNRSRAQKQRQNEENADAPVNSKKAKYQGGLVFEPEKGLHKNYVLVMDFNSLYPSIIQEFNICFTTVDRNKEDIDELPSVPPSEVDQGVLPRLLANLVDRRREVKKVMKTETDPHKRVQCDIRQQALKLTANSMYGCLGYVNSRFYAKPLAMLVTNKGREILMNTRQLAESMNLLVVYGDTDSVMIDTGCDNYADAIKIGLGFKRLVNERYRLLEIDIDNVFKKLLLHAKKKYAALTVNLDKNGNGTTVLEVKGLDMKRREFCPLSRDVSIHVLNTILSDKDPEEALQEVYDYLEDIRIKVETNNIRIDKYKINMKLSKDPKAYPGGKNMPAVQVALRMRKAGRVVKAGSVITFVITKQDEIDNAADTPALSVAERAHALNEVMIKSNNLIPDPQYYLEKQIFAPVERLLERIDSFNVVRLSEALGLDSKKYFRREGGNNNGEDINNLQPLETTITDVERFKDTVTLELSCPSCDKRFPFGGIVSSNYYRVSYNGLQCKHCEQLFTPLQLTSQIEHSIRAHISLYYAGWLQCDDSTCGIVTRQVSVFGKRCLNDGCTGVMRYKYSDKQLYNQLLYFDSLFDCEKNKKQELKPIYLPDDLDYPKEQLTESSIKALTEQNRELMETGRSVVQKYLNDC
modifications: left off: 9MYC, end not stated, kept
B2: truncated protein: recombinant form of human pol α with the last 67 amino acids removed (protein, UniProt P09884 1-1395, looked up, fragment)
chain: MAPVHGDDSLSDSGSFVSSRARREKKSKKGRQEALERLKKAKAGEKYKYEVEDFTGVYEEVDEEQYSKLVQARQDDDWIVDDDGIGYVEDGREIFDDDLEDDALDADEKGKDGKARNKDKRNVKKLAVTKPNNIKSMFIACAGKKTADKAVDLSKDGLLGDILQDLNTETPQITPPPVMILKKKRSIGASPNPFSVHTATAVPSGKIASPVSRKEPPLTPVPLKRAEFAGDDVQVESTEEEQESGAMEFEDGDFDEPMEVEEVDLEPMAAKAWDKESEPAEEVKQEADSGKGTVSYLGSFLPDVSCWDIDQEGDSSFSVQEVQVDSSHLPLVKGADEEQVFHFYWLDAYEDQYNQPGVVFLFGKVWIESAETHVSCCVMVKNIERTLYFLPREMKIDLNTGKETGTPISMKDVYEEFDEKIATKYKIMKFKSKPVEKNYAFEIPDVPEKSEYLEVKYSAEMPQLPQDLKGETFSHVFGTNTSSLELFLMNRKIKGPCWLEVKSPQLLNQPVSWCKVEAMALKPDLVNVIKDVSPPPLVVMAFSMKTMQNAKNHQNEIIAMAALVHHSFALDKAAPKPPFQSHFCVVSKPKDCIFPYAFKEVIEKKNVKVEVAATERTLLGFFLAKVHKIDPDIIVGHNIYGFELEVLLQRINVCKAPHWSKIGRLKRSNMPKLGGRSGFGERNATCGRMICDVEISAKELIRCKSYHLSELVQQILKTERVVIPMENIQNMYSESSQLLYLLEHTWKDAKFILQIMCELNVLPLALQITNIAGNIMSRTLMGGRSERNEFLLLHAFYENNYIVPDKQIFRKPQQKLGDEDEEIDGDTNKYKKGRKKAAYAGGLVLDPKVGFYDKFILLLDFNSLYPSIIQEFNICFTTVQRVASEAQKVTEDGEQEQIPELPDPSLEMGILPREIRKLVERRKQVKQLMKQQDLNPDLILQYDIRQKALKLTANSMYGCLGFSYSRFYAKPLAALVTYKGREILMHTKEMVQKMNLEVIYGDTDSIMINTNSTNLEEVFKLGNKVKSEVNKLYKLLEIDIDGVFKSLLLLKKKKYAALVVEPTSDGNYVTKQELKGLDIVRRDWCDLAKDTGNFVIGQILSDQSRDTIVENIQKRLIEIGENVLNGSVPVSQFEINKALTKDPQDYPDKKSLPHVHVALWINSQGGRKVKAGDTVSYVICQDGSNLTASQRAYAPEQLQKQDNLTIDTQYYLAQQIHPVVARICEPIDGIDAVLIATWLGLDPTQFRVHHYHKDEENDALLGGPAQLTDEEKYRDCERFKCPCPTCGTENIYDNVFDGSGTDMEPSLYRCSNIDCKASPLTFTVQLSNKLIMDIRRFIKKYYDGWLICEEPTCRNRTRHLPLQFSRTGPLCPACMKATLQPEYSDKSLYTQLCFY

What was measured:
B subunit Pol12 = assay: Immunoprecipitation from yeast extracts and mass spectrometry, B subunit; format: cell-based, Saccharomyces cerevisiae; conditions: diploid yeast, anti-Myc beads, spectral counts
Outline: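 Diploid strains grown asynchronously in YPD (1% yeast extract, 2% peptone, 40 μg/ml adenine, 2% glucose). Extracts made from 250 ml mid-log culture (2.5 × 10^9 cells) with 100 mM potassium acetate, then Benzonase-digested (800 units, 30 min, 4 °C). Tagged protein immunoprecipitated on anti-Myc (9E10) magnetic beads. Eluate run 1 cm into SDS gel, cut into 10 bands, trypsin-digested, and analysed by mass spectrometry.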

Pol12 = assay: Immunoprecipitation and immunoblotting, Pol12; format: cell-based, Saccharomyces cerevisiae; conditions: diploid yeast, anti-HA beads, native cell extracts, immunoblotting
yeast cells = assay: Tetrad analysis, colony formation and growth of yeast cells; format: cell-based, Saccharomyces cerevisiae; conditions: tetrad analysis of meiotic progeny of heterozygous diploid, rich medium YPD
Outline: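 Heterozygous diploids, each carrying one wild-type POL1 copy and one mutant pol1 allele (C-terminal truncation or point mutant), were sporulated. Meiotic progeny were scored by tetrad analysis for germination and colony growth. Medium was rich YPD: 1% yeast extract, 2% peptone, 40 μg/ml adenine, 2% glucose as sole carbon source.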

B subunit = conditions: last 67 amino acids of recombinant human pol α removed; cited from earlier work

Row | Molecule | association with B subunit Pol12 (B subunit Pol12) | association with Pol12 (Pol12) | colony formation / viability and growth (yeast cells) | interaction with the B subunit (B subunit)
1 | B1 | as efficiently as wild-type Pol1 | all associated equally well with Pol12 | not able to form colonies | 
2 | B2 |  |  |  | abolished interaction with the B subunit
